Bioassay records deposited in PubChem by several laboratories.
A selection: hits, their analogues and other compounds. The true share with any hit is near 1.6%.
Vif inh – blocks HIV Vif function; HEK293T cells, Vif self-association by quenched fluorescence, imaging, 24 h; inhibition, % at 7.49 µM; 0.35% of 340,000 active; AID 602346; in the data active = inhibition above about 50%, passing the limit was not always enough; inconclusive = no clear call, values can overlap the other calls; inactive = below about 31%
SR-BI HDL uptake – inhibitors of mouse SR-BI mediated HDL lipid uptake; ldlA[mSR-BI] CHO cells, DiI-HDL uptake fluorescence, 3 h; inhibition, % at 12.5 µM; 0.96% of 320,000 active;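 active = mean replicate inhibition of at least 70% and a set share of replicates each scoring 70 or more; inconclusive = meets just one of the two criteria; inactive = fails both criteria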;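 note: 0% = median of neutral control wells and 100% = median of positive control wells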
Target sequence (Q61009 whole entry, looked up): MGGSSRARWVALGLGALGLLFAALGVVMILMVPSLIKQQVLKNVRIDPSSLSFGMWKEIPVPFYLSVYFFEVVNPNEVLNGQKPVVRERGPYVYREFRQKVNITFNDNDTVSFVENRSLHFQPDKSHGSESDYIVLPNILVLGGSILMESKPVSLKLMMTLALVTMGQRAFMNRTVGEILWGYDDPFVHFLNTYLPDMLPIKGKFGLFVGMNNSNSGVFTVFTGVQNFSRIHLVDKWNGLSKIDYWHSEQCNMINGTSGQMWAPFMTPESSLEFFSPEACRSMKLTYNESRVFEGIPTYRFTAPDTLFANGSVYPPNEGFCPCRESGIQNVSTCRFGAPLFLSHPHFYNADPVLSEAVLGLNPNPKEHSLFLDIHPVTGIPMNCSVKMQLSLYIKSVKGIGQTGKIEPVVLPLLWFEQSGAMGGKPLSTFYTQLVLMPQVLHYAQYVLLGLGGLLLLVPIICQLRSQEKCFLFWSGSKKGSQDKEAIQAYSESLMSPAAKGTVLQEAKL
TAG inh – inhibitors of triacylglycerol accumulation | inhibition, % at 12.5 µM | 0.66% of 230,000 active | H9c2 cells, Nile Red lipid (TAG) fluorescence; cells loaded with 200 µM oleic acid;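 active = pattern-corrected inhibition of lipid staining of at least 50% with the nuclear-stain viability signal not falling by more than 50%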;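 note: 0% = DMSO wells and 100% = triacsin C control wells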
A1 inh – inhibitors of the anti-apoptotic protein A1, read as caspase activation | MEF A1-2A-BIM cells, Caspase-Glo 3/7 luminescence, 3 h; percent of clofoctol response, vehicle zero | caspase activation, % (test concentration not listed) | 0.066% of 330,000 active;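 active = over half of replicate activation scores above 10%, or exactly half above 10 with the replicate mean above 10; inconclusive = replicate mean below 10 yet half the replicates above 10; inactive = over half of replicates below 10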
SR-BI DiI-HDL act – SR-BI HDL lipid transfer activation. CHO ldlA[mSR-BI] cells, DiI-HDL uptake fluorescence, 3 h; 100 = double the neutral-control signal. activation, % at 12.5 µM. 0.096% of 320,000 active;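 active = mean replicate activation of at least 60% and every replicate at or above 60%; inconclusive = mean or all-replicate condition met, but not both; inactive = mean below 60% and not all replicates reaching 60%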;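 note: 0% = median plate neutral-control signal and 100% = twice that signal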
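Test system: SR-BI-overexpressing, LDLR-lacking CHO cells; Also added: labelled HDL, 10 µg/mL; Measured by: bottom-read cell fluorescence after medium removal, ex 550/em 595 nm; Timing: 3 h uptake period with compound, 37 °C; Buffer or medium: F12, 0.5% BSA, 25 mM HEPES; Doses: single compound concentration, delivered by pin transfer.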
TAG conf – triacylglycerol accumulation inhibition, confirmation. H9c2 lipid accumulation, Nile Red fluorescence; cells loaded with 200 µM oleic acid. AID 651629. inhibition, % at 12.5 µM. 71% of 990 active. shares compounds with TAG inh;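 active = mean inhibition across replicates of 40% or more; inactive = mean inhibition below 40%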;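 note: plate controls were DMSO only wells for no effect and Triacsin C treated wells for full effect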
Starred values were filed as active, the others as inactive; ? = inconclusive; nt = no result shown.

SMILES	Vif inh	SR-BI HDL uptake	TAG inh	A1 inh	SR-BI DiI-HDL act	TAG conf
CN1CCN(c2ccc(Cl)cc2NC(=O)c2ccc(S(=O)(=O)N(C)C)cc2)CC1	3	-15	52*	0	15	22
Cc1cc(C)cc(C(=O)Nn2cnnc2)c1	-4	-21	nt	-1	21	nt
CCOc1ccc(C2=Nc3ccccc3C(c3ccc(N4CCOCC4)cc3)=NN2)cc1	-12	23	73*	-2	-23	53*
CCN(CC)CCNc1c(C)cc(CO)c(Cl)c1C	-1	nt	-8	nt	nt	nt
Nc1[nH]ncc1-c1ccc(F)cc1	-4	3	nt	0	-3	nt
CNC(=S)NN=C(C)CCCC(C)=NNC(=S)NC	7	2	71*	nt	-2	95*
Cc1noc(C)c1NC(=O)N(C)C[C@@H]1Oc2ccc(NC(=O)C3CCCCC3)cc2C(=O)N([C@@H](C)CO)C[C@H]1C	-7	-26	6	0	26	nt
Cc1nc(N/N=C/c2cccc(F)c2)cc(N2CCOCC2)n1	12	19	64*	0	-19	68*
COc1ccc(-c2nc(NC(=O)C3CCN(c4nc5ccccc5o4)CC3)sc2C)cc1	-42	-45	66*	0	45	58*
COc1ccc(-c2csc(N3CCN(c4cc5c(cc4Cl)nc(-c4ccncc4)n5CCOCCO)CC3)n2)cc1	9	61	15	0	-61	nt
NNC(=O)c1ccc(CSc2n[nH]c(=O)[nH]c2=O)cc1	-2	-30	-3	0	30	nt
Cc1ccc(CN2CCSc3ccc(C(=O)NCCCN4CCN(C)CC4)cc32)cc1	6	18	nt	0	-18	nt
Cc1sc(NC(=O)CN2CCCC2)nc1-c1ccc2c(c1)CCN2C(=O)c1ccc(F)cc1	2	nt	nt	0	nt	nt
O=C(NCc1nnc(SCC(=O)N2CCN(c3ccccc3)CC2)o1)c1c(F)cccc1F	-6	23	2	?	-23	nt
CC(C)=CCNc1ncnc2c1c(C#N)cn2C1OC(CO)C(O)C1O (configuration not stated)	2	5	58*	nt	-5	46*
COc1ccc(CC(N)c2csc(NC(=O)Nc3ccccc3-c3ccccc3)n2)cc1 (configuration not stated)	-4	nt	73*	nt	nt	87*
Cc1ccc(C)c(N2CCN(C(=S)Nc3ccc4nc(N5CCN(C)CC5)cc(C)c4c3)CC2)c1	-2	35	25	1	-35	nt
Cc1c(C(=O)NCC(C)C)sc2nc(-c3ccc(F)cc3)cn12	-7	33	-7	0	-33	nt
COc1ccc(CNCc2ccc3ccccc3c2)c(OC)c1	-2	-17	-5	0	17	nt
CC(C)(C)C(=O)/C=c1\[nH]c(=O)/c(=C\c2ccc(F)cc2)s1	0	21	32	0	-21	nt
CCC(C)(C)NC(=O)C(c1ccc(OC)cc1)N(CC1CCCO1)C(=O)CCC(=O)Nc1cc(C)on1 (configuration not stated)	-10	5	57*	-1	-5	41*
CCCC[C@H](CN[C@@H](CNC)[C@H](C)CC)NCCC12CCC(CC1)C2	-5	-41	51*	0	41	70*
COc1cc2c(c(OC)c1OC)-c1ccc(SC)c(=O)cc1C(NC=O)CC2 (configuration not stated)	13	-19	69*	nt	19	47*
COc1ccc(C(=O)N/C(=C\c2ccco2)C(=O)NC2CCS(=O)(=O)C2)cc1 (configuration not stated)	19	7	-8	0	-7	nt
COc1ccc(NS(=O)(=O)c2cc(NC(=O)c3ccc(C)s3)ccc2N2CCOCC2)cc1	1	nt	15	1	nt	nt
SMILES	Vif inh	SR-BI HDL uptake	TAG inh	A1 inh	SR-BI DiI-HDL act	TAG conf
COc1ccccc1NC(=O)c1cc(-c2ccc(OC)c(OC)c2)nc2ccccc12	-11	52	nt	nt	-52	nt
CN=C1c2cc3cc(OC)ccc3n2CCN1Cc1ccccc1	1	-26	57*	nt	26	51*
CCOC(=O)C1CCN(C(=O)C2(NC(=O)Nc3ccccc3Cl)CCCCC2)CC1	4	-5	70*	-1	5	38
COc1ccc(OC)c(N(CC(=O)NCC2CCCO2)S(=O)(=O)c2ccccc2)c1 (configuration not stated)	28	-5	nt	-1	5	nt
CC(=O)O[C@H]1C(=O)[C@@]2(C)C([C@H](OC(=O)c3ccccc3)[C@]3(O)C[C@H](OC(=O)[C@H](O)[C@@H](NC(=O)c4ccccc4)c4ccccc4)C(C)=C1C3(C)C)[C@]1(OC(C)=O)CO[C@@H]1C[C@H]2O (some centres not stated)	28	-15	nt	0	15	nt
COC(=O)/C=C/c1ccccc1S(=O)(=O)N(Cc1ccccc1)Cc1ccco1	-3	-12	54*	1	15	48*
CC(C)(C)c1ccc(C(=O)NNc2cc(N3CCOCC3)nc(N3CCOCC3)n2)cc1	-4	10	38	0	-10	nt
C=CCn1c(N)c(C(=O)Nc2ccccc2)c2nc3ccccc3nc21	2	-22	78*	0	22	88*
CCCCCn1c(=O)[nH]c2cc(C(=O)Nc3ccc(OC)cc3)ccc2c1=O	14	13	nt	0	-13	nt
COc1ccc(CCNC(=O)Cc2cc(OCc3ccccc3)c(OC)cc2[N+](=O)[O-])cc1OC	4	38	63*	0	-38	33
COCC(=O)N1CCC(Oc2ccc(C(=O)NC(C)c3nc(C)sc3C)cc2)CC1 (configuration not stated)	-6	-6	nt	0	6	nt
O=C(CN(Cc1ccco1)C(=O)c1cccc(Cl)c1)Nc1c(Cl)cc(Cl)cc1Cl	-2	51	53*	0	-51	39
Oc1ccc(C[C@H]2CNC(=S)N2CC2CCCN2C[C@H](Cc2ccc(O)cc2)N2C[C@H](Cc3ccc(O)cc3)N(CC3CCCCCC3)C2=S)cc1 (some centres not stated)	-3	-186	76*	nt	186*	72*
Nc1ncnc2c(C3OC(CO)C(O)C3O)c[nH]c12 (configuration not stated)	-14	3	131	nt	-3	nt
O=C(CSc1nc(N2CCCCC2)nc(N2CCCCC2)n1)N1CCN(c2ccccc2)CC1	1	nt	60*	nt	nt	27
Cc1nn(-c2ccccc2)c2c1CC(=O)Nc1ccccc1-2	28	21	74*	nt	-21	87*
O=C(NCc1nnnn1-c1ccc(F)cc1)c1ccc([N+](=O)[O-])o1	30	-18	65*	-1	18	82*
CCOc1ccc(CNC(=O)CCCc2cn(C)c3ccccc23)cc1OC	-14	34	15	1	-34	nt
COC(=O)c1cc(N/C(N)=N/c2nc(C)cc(C)n2)cc(C(=O)OC)c1	nt	nt	-13	nt	nt	nt
CC(C)NS(=O)(=O)c1ccc(CCC(=O)Nc2cc(Cl)ccc2Oc2ccccc2)cc1	-6	52	52*	0	-52	34
